From PMC12080315 (Chemistry (Weinheim an Der Bergstrasse, Germany), 2025)
Entries after “also recorded” stand apart in the source; their conditions may differ.

Assays:
MiaPaCa2 cells = test: Antiproliferative activity, trypan blue cell viability assay; assay type: cell-based, human; settings: for IC50: Homo sapiens, MIA PaCa-2, 72 h, read-out: IC50, antiproliferation activity
Outline: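 MiaPaCa2 cells (K-Ras G12C) seeded at 1×10³ cells/well and left overnight at 37 °C, 5% CO2. Next day they were given various concentrations of test compound and incubated 72 h at 37 °C, 5% CO2. A trypan blue assay followed, […]. Sotorasib served as positive control. n = 3, mean ± SEM.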

recombinant FTase = recombinant FTase (Homo sapiens, UniProt P49354+P49356); test: Fluorescent in vitro FTase inhibition assay; assay type: biochemical; settings: for selectivity for FTase over GGTase I: ratio of K i values GGTase I / FTase
Sequence of recombinant FTase (P49356 whole entry, one chain of several): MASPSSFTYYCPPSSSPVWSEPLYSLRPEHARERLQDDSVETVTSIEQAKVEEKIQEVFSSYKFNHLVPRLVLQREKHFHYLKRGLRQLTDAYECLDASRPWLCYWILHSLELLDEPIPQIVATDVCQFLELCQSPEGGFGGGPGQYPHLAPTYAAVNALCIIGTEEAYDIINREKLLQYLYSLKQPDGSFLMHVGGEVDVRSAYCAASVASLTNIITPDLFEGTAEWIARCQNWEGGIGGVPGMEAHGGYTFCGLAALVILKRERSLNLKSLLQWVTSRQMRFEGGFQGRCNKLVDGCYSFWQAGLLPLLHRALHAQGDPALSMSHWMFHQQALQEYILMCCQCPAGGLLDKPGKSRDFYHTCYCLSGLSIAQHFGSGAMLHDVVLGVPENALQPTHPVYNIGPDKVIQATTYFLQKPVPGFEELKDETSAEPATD
Outline: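 Recombinant FTase (25–37 nM) was reacted with dansyl-labelled K-Ras4B C-terminal peptide (1 µM) and FPP (5 µM), with test compound at 0–500 µM. Enzyme, substrates and compound were spotted separately, then buffer was added to start the reaction. Fluorescence (ex 340/em 520 nm) was followed for 5 min. n = 3, SEM.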

recombinant GGTase I = recombinant GGTase I (Homo sapiens, UniProt P49354+P53609); test: Fluorescent in vitro GGTase I inhibition assay; assay type: biochemical
Sequence of recombinant GGTase I (P53609 whole entry, one chain of several): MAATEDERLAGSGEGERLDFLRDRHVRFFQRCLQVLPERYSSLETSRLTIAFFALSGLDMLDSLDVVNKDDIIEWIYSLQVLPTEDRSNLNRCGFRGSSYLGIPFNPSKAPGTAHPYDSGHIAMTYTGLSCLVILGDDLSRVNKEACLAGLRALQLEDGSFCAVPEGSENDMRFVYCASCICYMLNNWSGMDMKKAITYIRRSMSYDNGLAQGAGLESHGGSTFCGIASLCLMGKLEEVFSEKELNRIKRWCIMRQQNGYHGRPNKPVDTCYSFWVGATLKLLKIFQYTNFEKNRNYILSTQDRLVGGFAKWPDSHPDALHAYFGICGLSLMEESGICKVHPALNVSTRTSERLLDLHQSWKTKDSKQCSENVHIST
Outline: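 Recombinant GGTase I (25–37 nM) was run with dansyl-labelled K-Ras C-terminal peptide (1 µM) and test compound at 0–500 µM. GGPP was diluted to a 110 µM working stock before use. Buffer was 50 mM Tris-HCl pH 7.5 with MgCl2, ZnCl2, dodecyl maltoside and DTT, at 37 °C. Fluorescence kinetics (ex 340/em 520 nm) were recorded over 5 min. n = 3, SEM.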

K‐Ras prenylation = test: Gel-shift assay; assay type: cell-based, human; settings: MiaPaca‐2 cells, 48 hours, 30 and 100 µM
Outline: (§1)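 MiaPaCa2 cells were grown in DMEM with 10% heat-inactivated FBS and 1% penicillin-streptomycin. They were treated 48 h with vehicle or test compound at 30 and 100 µM; the positive control, a dual FTase/GGTase I inhibitor, was used at 10 and 30 µM. Cells were PBS-washed and lysed with protease and phosphatase inhibitors. Lysates ran on 4–20% SDS-PAGE gel-shift blots, probed with anti-K-Ras or anti-Rap1A+B, plus anti-vinculin.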

Rap1 geranylgeranylation = test: Gel-shift assay; assay type: cell-based, human; settings: MiaPaca‐2 cells, 48 hours, 30 and 100 µM
Outline: as §1

IC50 (recombinant FTase) | Ki (recombinant FTase) | IC50 (recombinant GGTase I) | Ki (recombinant GGTase I) | SMILES | further results
– | – | – | – | C=CC(=O)N1CCN(c2nc(=O)n(-c3c(C)ccnc3C(C)C)c3nc(-c4c(O)cccc4F)c(F)cc23)[C@@H](C)C1 [sotorasib, reference compound] | IC50 (MiaPaCa2 cells): 10 to 100 nM
630 nM | 3.8 ± 1.1 nM | 2400 nM | 77 ± 51 nM | CSCC[C@H](NC(=O)NC1(c2ccccc2)CCN(Cc2cncn2Cc2ccc(-n3cc(COCCCCCCN)nn3)cc2)CC1)C(=O)O [Compound 5b, ((1‐((1‐(4‐(4‐(((6‐Aminohexyl)oxy)methyl)‐1H‐1,2,3‐triazol‐1‐yl)benzyl)‐1H‐imidazol‐5‐yl)methyl)‐4‐phenylpiperidin‐4‐yl)carbamoyl)‐L‐methionine] | selectivity for FTase over GGTase I (recombinant FTase): 20 fold
– | 790 ± 45 nM | > 500000 nM | – | CSCC[C@H](NC(=O)NC1(c2ccccc2)CCN(Cc2cnc[nH]2)CC1)C(=O)O [Compound 1, ((1‐((1H‐Imidazol‐5‐yl)methyl)‐4‐phenylpiperidin‐4‐yl)carbamoyl)‐L‐methionine] | –
– | – | – | – | COC(=O)[C@H](CCSC)NC(=O)NC1(c2ccccc2)CCN(Cc2cncn2Cc2ccc(N=[N+]=[N-])cc2)CC1 [Compound 2, Methyl ((1‐((1‐(4‐azidobenzyl)‐1H‐imidazol‐5‐yl)methyl)‐4‐phenylpiperidin‐4‐yl)carbamoyl)‐L‐methioninate] | inhibition of prenylation (processing) of K‐Ras in cells (K‐Ras prenylation): able to inhibit; also recorded: inhibit the processing; IC50 (MiaPaCa2 cells): 100 to 1000 nM; IC50 relative to that of sotorasib (MiaPaCa2 cells; MiaPaCa2 cells, 72 hours): approximately 10 fold; inhibition of geranylgeranylation (processing) of Rap1 in cells (Rap1 geranylgeranylation): inhibited; also recorded: inhibit the processing
752 nM | 4.6 ± 0.08 nM | 90 nM | 2.9 ± 0.7 nM | CSCC[C@H](NC(=O)NC1(c2ccccc2)CCN(Cc2cncn2Cc2ccc(-n3cc(COCCCCCCNC(=O)c4ccc(N)cc4)nn3)cc2)CC1)C(=O)O [Compound 5c, ((1‐((1‐(4‐(4‐(((6‐(4‐Aminobenzamido)hexyl)oxy)methyl)‐1H‐1,2,3‐triazol‐1‐yl)benzyl)‐1H‐imidazol‐5‐yl)methyl)‐4‐phenylpiperidin‐4‐yl)carbamoyl)‐L‐methionine] | –
330 nM | 2 ± 0.2 nM | 530 nM | 17 ± 5 nM | CSCC[C@H](NC(=O)NC1(c2ccccc2)CCN(Cc2cncn2Cc2ccc(-n3cc(COCCCCCCNC(=O)c4ccc(C(=N)N)cc4)nn3)cc2)CC1)C(=O)O [Compound 5e, ((1‐((1‐(4‐(4‐(((6‐(4‐Carbamimidoylbenzamido)hexyl)oxy)methyl)‐1H‐1,2,3‐triazol‐1‐yl)benzyl)‐1H‐imidazol‐5‐yl)methyl)‐4‐phenylpiperidin‐4‐yl)carbamoyl)‐L‐methionine] | –
> 500000 nM | – | – | – | C#CCOCCCCCCNC(=N)N [Compound 12, 1‐(6‐(Prop‐2‐yn‐1‐yloxy)hexyl)guanidine] | –
– | – | – | – | COC(=O)[C@H](CCSC)NC(=O)NC1(c2ccccc2)CCN(Cc2cncn2Cc2ccc(-n3cc(COCCCCCCNC(=O)c4ccc(N)cc4)nn3)cc2)CC1 [Compound 4c, Methyl ((1‐((1‐(4‐(4‐(((6‐(4‐aminobenzamido)hexyl)oxy)methyl)‐1H‐1,2,3‐triazol‐1‐yl)benzyl)‐1H‐imidazol‐5‐yl)methyl)‐4‐phenylpiperidin‐4‐yl)carbamoyl)‐L‐methioninate] | inhibition of prenylation (processing) of K‐Ras in cells (K‐Ras prenylation): able to inhibit; also recorded: inhibit the processing; also recorded: disrupt the processing; inhibition of geranylgeranylation (processing) of Rap1 in cells (Rap1 geranylgeranylation): inhibited; also recorded: more potent than 2; also recorded: inhibit the processing; also recorded: disrupt the processing
350 nM | 2.1 ± 0.5 nM | 6480 nM | 210 nM | CSCC[C@H](NC(=O)NC1(c2ccccc2)CCN(Cc2cncn2Cc2ccc(N=[N+]=[N-])cc2)CC1)C(=O)O [Compound 3, ((1‐((1‐(4‐Azidobenzyl)‐1H‐imidazol‐5‐yl)methyl)‐4‐phenylpiperidin‐4‐yl)carbamoyl)‐L‐methionine] | increase in potency for FTase compared to 1 (recombinant FTase; ratio of K i values): 376 fold; selectivity for FTase over GGTase I (recombinant FTase): 100 fold
– | – | – | – | COC(=O)[C@H](CCSC)NC(=O)NC1(c2ccccc2)CCN(Cc2cncn2Cc2ccc(-n3cc(COCCCCCCNC(=O)c4ccc(NC(=N)N)cc4)nn3)cc2)CC1 [Compound 4d, Methyl ((1‐((1‐(4‐(4‐(((6‐(4‐guanidinobenzamido)hexyl)oxy)methyl)‐1H‐1,2,3‐triazol‐1‐yl)benzyl)‐1H‐imidazol‐5‐yl)methyl)‐4‐phenylpiperidin‐4‐yl)carbamoyl)‐L‐methioninate] | inhibition of geranylgeranylation (processing) of Rap1 in cells (Rap1 geranylgeranylation): did not inhibit
290 nM | 1.7 ± 0.5 nM | 7840 nM | 250 ± 50 nM | CSCC[C@H](NC(=O)NC1(c2ccccc2)CCN(Cc2cncn2Cc2ccc(-n3cc(COCCCCCCNC(=N)N)nn3)cc2)CC1)C(=O)O [Compound 5a, ((1‐((1‐(4‐(4‐(((6‐Guanidinohexyl)oxy)methyl)‐1H‐1,2,3‐triazol‐1‐yl)benzyl)‐1H‐imidazol‐5‐yl)methyl)‐4‐phenylpiperidin‐4‐yl)carbamoyl)‐L‐methionine] | selectivity for FTase over GGTase I (recombinant FTase): 147 fold
300 nM | 1.8 ± 0.4 nM | 96 nM | 3.1 ± 0.5 nM | CSCC[C@H](NC(=O)NC1(c2ccccc2)CCN(Cc2cncn2Cc2ccc(-n3cc(COCCCCCCNC(=O)c4ccc(NC(=N)N)cc4)nn3)cc2)CC1)C(=O)O [Compound 5d, ((1‐((1‐(4‐(4‐(((6‐(4‐Guanidinobenzamido)hexyl)oxy)methyl)‐1H‐1,2,3‐triazol‐1‐yl)benzyl)‐1H‐imidazol‐5‐yl)methyl)‐4‐phenylpiperidin‐4‐yl)carbamoyl)‐L‐methionine] | –
> 500000 nM | – | > 500000 nM | – | C#CCOCCCCCCNC(=O)c1ccc(C(=N)N)cc1 [Compound 13, 4‐Carbamimidoyl‐N‐(6‐(prop‐2‐yn‐1‐yloxy)hexyl)benzamide] | antiproliferative activity (result in words) (MiaPaCa2 cells; MiaPaCa2 cells, 72 hours, trypan blue assay): inactive
– | – | – | – | COC(=O)[C@H](CCSC)NC(=O)NC1(c2ccccc2)CCN(Cc2cncn2Cc2ccc(-n3cc(COCCCCCCNC(=O)c4ccc(C(=N)N)cc4)nn3)cc2)CC1 [Compound 4e, Methyl ((1‐((1‐(4‐(4‐(((6‐(4‐carbamimidoylbenzamido)hexyl)oxy)methyl)‐1H‐1,2,3‐triazol‐1‐yl)benzyl)‐1H‐imidazol‐5‐yl)methyl)‐4‐phenylpiperidin‐4‐yl)carbamoyl)‐L‐methioninate] | inhibition of geranylgeranylation (processing) of Rap1 in cells (Rap1 geranylgeranylation): did not inhibit
